TRPC4 block: inhibitors of mouse TRPC4 channel, primary screen, Fluo4 calcium, HEK293 TRPC4beta/mu-opioid cells; AID 2247, 2010; B-score at 10 µM; Short transient receptor potential channel 4 (Mus musculus), Q9QUQ5; DAMGO-evoked Fluo4 calcium flux; stronger effect = lower value; 300,000 compounds, 0.39% hits;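 active = B-score over 3 SD under the library average, no early fluorescence shift, positive overall ratio signal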
Target sequence (Q9QUQ5 whole entry, looked up): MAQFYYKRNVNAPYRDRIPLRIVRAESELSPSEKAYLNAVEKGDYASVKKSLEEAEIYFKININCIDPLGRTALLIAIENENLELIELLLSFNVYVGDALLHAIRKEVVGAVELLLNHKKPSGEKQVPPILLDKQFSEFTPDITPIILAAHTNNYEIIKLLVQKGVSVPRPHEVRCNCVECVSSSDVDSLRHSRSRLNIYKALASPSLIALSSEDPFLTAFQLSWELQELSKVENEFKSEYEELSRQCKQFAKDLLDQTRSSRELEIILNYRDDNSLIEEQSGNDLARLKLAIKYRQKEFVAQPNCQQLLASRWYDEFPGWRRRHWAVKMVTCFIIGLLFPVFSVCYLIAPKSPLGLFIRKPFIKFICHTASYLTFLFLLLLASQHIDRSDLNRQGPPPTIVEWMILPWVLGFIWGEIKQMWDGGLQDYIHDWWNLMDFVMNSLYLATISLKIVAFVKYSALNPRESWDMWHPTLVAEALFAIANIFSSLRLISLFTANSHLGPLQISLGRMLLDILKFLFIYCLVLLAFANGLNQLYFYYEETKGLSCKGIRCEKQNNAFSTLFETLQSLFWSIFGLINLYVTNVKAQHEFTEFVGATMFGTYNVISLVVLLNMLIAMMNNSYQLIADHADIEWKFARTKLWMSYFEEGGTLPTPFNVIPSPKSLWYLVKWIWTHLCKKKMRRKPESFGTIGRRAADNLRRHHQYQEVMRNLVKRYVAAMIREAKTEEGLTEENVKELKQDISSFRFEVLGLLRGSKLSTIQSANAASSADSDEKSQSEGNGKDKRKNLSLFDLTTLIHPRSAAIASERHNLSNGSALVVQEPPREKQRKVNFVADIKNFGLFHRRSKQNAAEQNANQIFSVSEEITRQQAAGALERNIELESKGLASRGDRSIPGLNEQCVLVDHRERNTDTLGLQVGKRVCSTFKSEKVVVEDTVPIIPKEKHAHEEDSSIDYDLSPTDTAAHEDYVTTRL
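test system = HEK293 cells with stable TRPC4beta plus mu-opioid receptor expression | detection = Fluo4 Ca2+ flux fluorescence | read-out = integrated fluorescence ratio relative to baseline, converted to per-well B score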
TRPC4 potent: positive allosteric modulators of TRPC4, primary screen, cell-based, mouse TRPC4beta, HEK293 mu-opioid, Fluo-4 calcium. B-score at 10 µM. DAMGO EC20, Fluo-4 Ca2+ flux; stronger effect = higher value. 310,000 compounds, 0.42% hits. Short transient receptor potential channel 4 (Mus musculus), Q9QUQ5. AID 2227, 2009;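 active = B-score of calcium response area above 5 SD of library B-scores, with initial fluorescence ratio within 5 SD of library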;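 also: B-score of integrated fluorescence ratio over time as area under calcium response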
TRPC4 act: activators of mouse TRPC4 channel, primary screen, Fluo4 calcium, HEK293 TRPC4beta/mu-opioid cells. Short transient receptor potential channel 4 (Mus musculus), Q9QUQ5. Fluo4 calcium fluorescence; stronger effect = higher value. 310,000 compounds, 0.49% hits. B-score at 10 µM;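 active = B-score above 5 SD of library B-scores, and initial fluorescence ratio not above library mean plus 5 SD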;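 also: positive B-score marks a calcium rise read as TRPC4 activation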
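Material: TRPC4beta and mu-opioid receptor HEK293 stable cells | Incubation: 45 min room-temperature Fluo4 loading, 110 s read | Detection: Kinetic Fluo4 calcium fluorescence | Measure: Integrated baseline-normalised fluorescence ratio, converted to per-well B score | Benchmarks: Low control buffer alone, high control maximal DAMGO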
Kir21 inh: inhibitors of mouse Kir2.1 inward-rectifier potassium channel; Inward rectifier potassium channel 2 (Mus musculus), P35561; HEK293-Kir2.1, FluxOR thallium flux fluorescence; stronger effect = lower value; B-score at 10 µM; 310,000 compounds, 0.85% hits;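 active = fluorescence ratio B-score at or below minus 3 SD of library scores, with starting-brightness B-score within 2 SD, cut at about -4.2 in these data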;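 also: channel flux triggered by added potassium and thallium sulfate stimulus; B-score of peak minus minimum fluorescence over baseline after thallium stimulus; more negative B-score means stronger Kir2.1 block with less thallium influx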
TRPC6 inhibitor: mouse TRPC6 channel inhibitors, primary screen, cell-based, HEK293, membrane potential dye; Short transient receptor potential channel 6 (Mus musculus), Q61143; ACh-evoked depolarization; stronger effect = lower value; B-score at 10 µM; 310,000 compounds, 1.1% hits; AID 2553, 2010;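 active = B-score under library mean minus 3 SD, initial fluorescence not abnormally high, positive integrated signal ratio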;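 also: B-score derived from integrated fluorescence ratio over the kinetic read; more negative B-score means stronger inhibition of depolarization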
TRPC6 activator: mouse TRPC6 channel activators, primary screen, cell-based, HEK293, membrane potential dye; 310,000 compounds, 0.13% hits; B-score at 10 µM; HEK293-TRPC6 membrane potential dye fluorescence; stronger effect = higher value;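 active = B-score of the integrated fluorescence ratio above library mean plus 3 SD, and starting fluorescence ratio within library mean plus 5 SD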;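 also: higher score means more depolarization so channel activation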
TRPC4 sel inh 2: second check of whether TRPC6 inhibitors also affect mouse TRPC4; shares compounds with TRPC6 inhibitor; HEK293 TRPC4/MOR, membrane potential dye fluorescence; channel activated by saturating DAMGO dose; inhibition, % at 10 µM; 920 compounds, 42% hits; AID 2776;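 active = compounds whose fluorescence signal differed from control wells by over 3 SD, either direction, in both duplicate plates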
TRPC4 spec: mouse TRPC4 modulation by TRPC6 hits, confirmation, selectivity assay for TRPC6 inhibitor project, cell-based, HEK293 TRPC4/mu-opioid, membrane potential dye; shares compounds with TRPC6 inhibitor; activity change, negative = inhibition, % at 10 µM; membrane potential fluorescence; 920 compounds, 61% hits; AID 2777, 2010;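 active = rise or fall in signal beyond 3 SD of buffer-only wells in both replicate plates, either sign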;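 also: integrated kinetic ratio of fluorescence range over baseline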
HEK293 MPD ctr 2-1: nonspecific membrane potential effects, parental HEK293, confirmation, counter-screen for TRPC6 inhibitor project, cell-based, second counter screen | shares compounds with TRPC6 inhibitor | parental HEK293 membrane potential dye fluorescence; maximal acetylcholine challenge after compound addition | signal change vs control, % at 10 µM | 920 compounds, 31% hits;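 active = membrane potential signal moving either way by over 3 SD of the maximum-effect control, in both duplicate plates, meaning non-specific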
HEK293 MPD ctr-1: membrane potential modulation in parental HEK293, confirmation, counter-screen for TRPC6 inhibitor project, cell-based | shares compounds with TRPC6 inhibitor | membrane potential signal change, % at 10 µM | 920 compounds, 60% hits | parental HEK293 membrane potential dye fluorescence;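 active = membrane potential signal shifting up or down by more than 3 SD of buffer-only wells, on both duplicate plates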
HEK293 MPD ctr-2: parental HEK293 membrane potential modulation, confirmation, counter-screen for TRPC6 modulator project, cell-based; membrane potential signal change, % at 10 µM; AID 488924, 2010; shares compounds with TRPC6 inhibitor; membrane potential dye fluorescence; 2,400 compounds, 51% hits;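 active = membrane potential signal moves up or down beyond 5 SD from buffer-only wells, on both duplicate plates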
HEK293 MPD ctr 2-2: second counter-screen for TRPC6 modulators: effect in parental HEK293 cells. inhibition, % at 10 µM. 2,400 compounds, 14% hits. shares compounds with TRPC6 inhibitor. membrane potential dye fluorescence; after compound, maximal acetylcholine stimulation;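 active = membrane potential signal drops by more than 5 SD from the mean control signal, in both duplicate plates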;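 also: plate controls were acetylcholine ECmax control wells for no effect and buffer only wells for full effect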
TRPC4/MOR mod: TRPC4 modulation by TRPC6 hit compounds, confirmation, selectivity assay for TRPC6 modulator project, cell-based, HEK293 TRPC4/mu-opioid, membrane potential dye, mouse. shares compounds with TRPC6 inhibitor. membrane potential fluorescence. percent change from control (negative = decrease, positive = increase), % at 10 µM. 2,400 compounds, 69% hits. AID 488927, 2010;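 active = membrane potential signal moved up or down beyond 5 SD of buffer control wells, in both duplicate plates, actives on both sides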;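 also: plate controls were assay buffer wells for no effect and DAMGO maximal-effect wells for full effect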
TRPC4/MOR inh 2: second check of whether TRPC6 modulators also affect mouse TRPC4. HEK293 TRPC4/mu-opioid, membrane potential dye fluorescence; stimulated with maximal-effect DAMGO. AID 488928. inhibition, % at 10 µM. shares compounds with TRPC6 inhibitor. 2,400 compounds, 55% hits;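 active = drop in membrane potential signal beyond 5 SD of the control wells in both duplicate plates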;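 also: TRPC4 counter screen for TRPC6 hits run under conditions tuned for TRPC6 not TRPC4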
TRPC6 block conf: mouse TRPC6 channel inhibitors, confirmation, HEK293 cells, membrane potential dye, duplicate. inhibition, % at 10 µM. ACh-evoked depolarization. shares compounds with TRPC6 inhibitor. AID 488960, 2010. 3,300 compounds, 43% hits;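 active = fluorescence ratio falls more than 5 SD below the full-stimulation control mean, in both duplicate runs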;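 also: integrated fluorescence ratio of peak minus minimum over baseline after agonist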
TRPC6 act conf: mouse TRPC6 channel activators, confirmation, HEK293 cells, membrane potential dye, duplicate; shares compounds with TRPC6 inhibitor; HEK293-TRPC6 membrane potential dye fluorescence, FDSS; activation, % at 10 µM; 2,800 compounds, 11% hits;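 active = ratio signal rise beyond 5 SD above unstimulated control wells' mean, seen in both duplicate runs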;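 also: plate controls were buffer EC0 wells for no effect and acetylcholine ECmax response for full effect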
Starred values were filed as active, the others as inactive. Rows were chosen to be rich in hits. Some 2.9% of all compounds tested hit in one or more screens of this group.

Results for CC(C)NS(=O)(=O)c1ccc(OCC(=O)NC(C)c2ccccc2)cc1 (centres undefined) ?
TRPC4 block: inactive; TRPC4 potent: inactive; TRPC4 act: inactive; Kir21 inh: 0.02; TRPC6 inhibitor: inactive; TRPC6 activator: inactive

How did CCC(=O)NC(c1ccc(Cl)cc1Cl)c1ccc2cccnc2c1O (centres undefined) do in these assays?
TRPC4 block: inactive; TRPC4 potent: inactive; TRPC4 act: inactive; Kir21 inh: 0.75; TRPC6 inhibitor: inactive; TRPC6 activator: inactive

What do the screens show for `CCOC(=O)N1CCC(NC(=O)CSCc2nc(-c3ccccc3Cl)oc2C)CC1`?
TRPC4 block: inactive; TRPC4 potent: inactive; TRPC4 act: inactive; Kir21 inh: 0.1; TRPC6 inhibitor: inactive; TRPC6 activator: inactive

Results for COc1cc(/C=C(\C#N)C(=O)NCCc2ccccc2)cc(OC)c1O ?
TRPC4 potent: inactive; TRPC4 act: inactive; Kir21 inh: -0.13; TRPC6 inhibitor: inactive; TRPC6 activator: 14.1*; HEK293 MPD ctr-2: 394.0%*; HEK293 MPD ctr 2-2: inactive; TRPC4/MOR mod: 71.5%*; TRPC4/MOR inh 2: inactive; TRPC6 block conf: inactive; TRPC6 act conf: 68.5%*

Results for CC(c1ccccc1)N1CCn2c(nc3cc(NC(=O)c4cccs4)ccc32)C1 (centres undefined) ?
TRPC4 block: inactive; TRPC4 potent: inactive; TRPC4 act: inactive; Kir21 inh: -0.08; TRPC6 inhibitor: inactive; TRPC6 activator: inactive

What do the screens show for `NCCCCCc1nnc(SC/C=C/c2ccccc2)o1`?
TRPC4 block: inactive; TRPC4 potent: inactive; TRPC4 act: inactive; Kir21 inh: -1.92; TRPC6 inhibitor: -5.55*; TRPC6 activator: inactive; HEK293 MPD ctr-2: 101.5%*; HEK293 MPD ctr 2-2: inactive; TRPC4/MOR mod: 17.5%*; TRPC4/MOR inh 2: inactive; TRPC6 block conf: inactive

What do the screens show for `CC(=O)NC(CC(=O)NCCOc1ccccc1F)c1ccccc1` (centres undefined)?
TRPC4 block: inactive; TRPC4 potent: inactive; TRPC4 act: inactive; Kir21 inh: -1.48; TRPC6 inhibitor: inactive; TRPC6 activator: inactive

What do the screens show for `CCNC(=O)CCSc1nc(C)cc(C)n1`?
TRPC4 block: inactive; TRPC4 potent: inactive; TRPC4 act: inactive; Kir21 inh: 0.86; TRPC6 inhibitor: inactive; TRPC6 activator: inactive

How did O=[N+]([O-])c1ccc(S(=O)(=O)N2CCN(C3CCN(Cc4ccccc4)CC3)CC2)cc1 do in these assays?
TRPC4 block: inactive; TRPC4 potent: inactive; TRPC4 act: inactive; Kir21 inh: -1.35; TRPC6 inhibitor: -5.87*; TRPC6 activator: inactive; HEK293 MPD ctr-2: inactive; HEK293 MPD ctr 2-2: inactive; TRPC4/MOR mod: inactive; TRPC4/MOR inh 2: 37.5%*; TRPC6 block conf: inactive; TRPC6 act conf: inactive

What do the screens show for `CCOc1cc(/C=C/C(=O)c2ccc(OC)c(CN3CCOCC3)c2)cc(Br)c1O`?
TRPC4 block: inactive; TRPC4 potent: inactive; TRPC4 act: inactive; Kir21 inh: -1.99; TRPC6 inhibitor: inactive; TRPC6 activator: 20.2*; HEK293 MPD ctr-2: 183.5%*; HEK293 MPD ctr 2-2: inactive; TRPC4/MOR mod: 26.5%*; TRPC4/MOR inh 2: inactive; TRPC6 block conf: inactive; TRPC6 act conf: 42.0%*

What do the screens show for `CC(C)CC(=O)N1CCN(S(C)(=O)=O)CC1`?
TRPC4 block: inactive; TRPC4 potent: inactive; TRPC4 act: inactive; Kir21 inh: 0.62; TRPC6 inhibitor: inactive; TRPC6 activator: inactive

What do the screens show for `CCOC(=O)c1c[nH]c2c(Cl)c(Cl)ccc2c1=O`?
TRPC4 block: inactive; TRPC4 potent: inactive; TRPC4 act: inactive; Kir21 inh: 0.4; TRPC6 inhibitor: -9.97*; TRPC6 activator: inactive; TRPC4 sel inh 2: inactive; TRPC4 spec: -24.6%*; HEK293 MPD ctr 2-1: inactive; HEK293 MPD ctr-1: -298.0%*; TRPC6 block conf: inactive; TRPC6 act conf: inactive

What do the screens show for `CC(c1ccccc1)n1c(S(=O)(=O)O)nc2ccccc21` (centres undefined)?
TRPC4 block: inactive; TRPC4 potent: inactive; TRPC4 act: inactive; Kir21 inh: 2.62; TRPC6 inhibitor: inactive; TRPC6 activator: inactive

Assay outcomes: PubChem BioAssay, Johns Hopkins Ion Channel Center
